Measurements taken from ChEMBL document CHEMBL1250476, “Synthesis and antifungal evaluation of novel triazole derivatives as inhibitors of cytochrome P450 14alpha-demethylase” (2010).
Converted amounts (≈) assume the structure as drawn.

Experiments:
Assay type in all cases: functional
Trichophyton rubrum = assay: Antifungal activity against Trichophyton rubrum by micro-broth dilution method
Procedure, shortened: (§1)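 MIC80 by broth microdilution in 96-well format following NCCLS. Compounds were dissolved in DMSO, serially diluted in growth medium, inoculated and incubated at 35 °C. The endpoint was the first well with about 80% growth reduction versus the drug-free well. Values are means of three replicate tests.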

Cryptococcus neoformans = assay: Antifungal activity against Cryptococcus neoformans after 72 hrs by micro-broth dilution method
Procedure, shortened: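 Cryptococcus neoformans tested by NCCLS micro-broth dilution. Compounds were dissolved in DMSO, serially diluted in medium, inoculated and incubated at 35 °C. MIC80 was read at 72 h as the first well showing approximately 80% growth reduction compared with the drug-free well. Values are the mean of three replicate tests.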

Candida tropicalis = assay: Antifungal activity against Candida tropicalis by micro-broth dilution method; procedure, shortened: as §1
Candida parapsilosis = assay: Antifungal activity against Candida parapsilosis by micro-broth dilution method; conditions: Lodderomyces parapsilosis; procedure, shortened: as §1
Kluyveromyces marxianus = assay: Antifungal activity against Candida kefyr by micro-broth dilution method; procedure, shortened: as §1
Candida albicans [1] = assay: Antifungal activity against Candida albicans Y0109 after 24 hrs by micro-broth dilution method; conditions: Y0109, 24 h
Procedure, shortened: (§2)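 Broth microdilution per NCCLS on Candida albicans. Compounds were dissolved in DMSO, serially diluted in growth medium, inoculated and incubated at 35 °C. Growth was read at 24 h, and MIC80 was taken as the first well with about 80% growth reduction relative to the drug-free control. Values are the mean of three replicates.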

Aspergillus fumigatus = assay: Antifungal activity against Aspergillus fumigatus by micro-broth dilution method; procedure, shortened: as §1
Candida albicans [2] = assay: Antifungal activity against Candida albicans SC5314 after 24 hrs by micro-broth dilution method; conditions: SC5314, 24 h; procedure, shortened: as §2

Structure (SMILES)	MIC (Trichophyton rubrum) [µg/mL]	MIC (Cryptococcus neoformans) [µg/mL]	MIC (Candida tropicalis) [µg/mL]	MIC (Candida parapsilosis) [µg/mL]	MIC (Kluyveromyces marxianus) [µg/mL]	MIC (Candida albicans [1]) [µg/mL]	MIC (Aspergillus fumigatus) [µg/mL]	MIC (Candida albicans [2]) [µg/mL]
CCCCCn1cc(CN(CC(O)(Cn2cncn2)c2ccc(F)cc2F)C2CC2)nn1 (stereo not given)	< 0.125	32 (≈ 71.8 µM)	0.25 (≈ 0.561 µM)	0.5 (≈ 1.12 µM)	0.25 (≈ 0.561 µM)	0.0625 (≈ 0.14 µM)	> 64	< 0.125
OC(CN(Cc1cn(C2CCCCC2)nn1)C1CC1)(Cn1cncn1)c1ccc(F)cc1F (stereo not given)	2 (≈ 4.37 µM)	2 (≈ 4.37 µM)	1 (≈ 2.19 µM)	1 (≈ 2.19 µM)	0.25 (≈ 0.546 µM)	0.0625 (≈ 0.137 µM)	32 (≈ 69.9 µM)	4 (≈ 8.74 µM)
OC(CN(Cc1cn(Cc2cccc(Cl)c2)nn1)C1CC1)(Cn1cncn1)c1ccc(F)cc1F (stereo not given)	4 (≈ 8 µM)	64 (≈ 128 µM)	4 (≈ 8 µM)	8 (≈ 16 µM)	0.0156 (≈ 0.0312 µM)	0.0156 (≈ 0.0312 µM)	> 64	1 (≈ 2 µM)
OC(CN(Cc1cn(Cc2ccc(Cl)cc2)nn1)C1CC1)(Cn1cncn1)c1ccc(F)cc1F (stereo not given)	2 (≈ 4 µM)	16 (≈ 32 µM)	0.5 (≈ 1 µM)	2 (≈ 4 µM)	0.0156 (≈ 0.0312 µM)	0.25 (≈ 0.5 µM)	> 64	0.25 (≈ 0.5 µM)
OC(CN(Cc1cn(Cc2ccccc2Br)nn1)C1CC1)(Cn1cncn1)c1ccc(F)cc1F (stereo not given)	2 (≈ 3.67 µM)	64 (≈ 118 µM)	2 (≈ 3.67 µM)	2 (≈ 3.67 µM)	0.0625 (≈ 0.115 µM)	16 (≈ 29.4 µM)	> 64	0.25 (≈ 0.459 µM)
OC(CN(Cc1cn(Cc2cccc(Br)c2)nn1)C1CC1)(Cn1cncn1)c1ccc(F)cc1F (stereo not given)	0.25 (≈ 0.459 µM)	0.25 (≈ 0.459 µM)	4 (≈ 7.35 µM)	0.25 (≈ 0.459 µM)	0.0625 (≈ 0.115 µM)	0.0156 (≈ 0.0287 µM)	> 64	0.0156 (≈ 0.0287 µM)
OC(CN(Cc1cn(Cc2ccc(Br)cc2)nn1)C1CC1)(Cn1cncn1)c1ccc(F)cc1F (stereo not given)	1 (≈ 1.84 µM)	16 (≈ 29.4 µM)	0.5 (≈ 0.918 µM)	1 (≈ 1.84 µM)	0.0156 (≈ 0.0287 µM)	0.0156 (≈ 0.0287 µM)	> 64	0.25 (≈ 0.459 µM)
Cc1ccccc1Cn1cc(CN(CC(O)(Cn2cncn2)c2ccc(F)cc2F)C2CC2)nn1 (stereo not given)	1 (≈ 2.09 µM)	0.0625 (≈ 0.13 µM)	4 (≈ 8.34 µM)	4 (≈ 8.34 µM)	0.25 (≈ 0.521 µM)	0.0156 (≈ 0.0325 µM)	> 64	0.0625 (≈ 0.13 µM)
Cc1cccc(Cn2cc(CN(CC(O)(Cn3cncn3)c3ccc(F)cc3F)C3CC3)nn2)c1 (stereo not given)	< 0.125	2 (≈ 4.17 µM)	< 0.125	< 0.125	0.0156 (≈ 0.0325 µM)	0.0156 (≈ 0.0325 µM)	64 (≈ 133 µM)	0.5 (≈ 1.04 µM)
Cc1ccc(Cn2cc(CN(CC(O)(Cn3cncn3)c3ccc(F)cc3F)C3CC3)nn2)cc1 (stereo not given)	< 0.125	1 (≈ 2.09 µM)	< 0.125	< 0.125	0.0156 (≈ 0.0325 µM)	0.0156 (≈ 0.0325 µM)	64 (≈ 133 µM)	< 0.125
O=[N+]([O-])c1ccccc1Cn1cc(CN(CC(O)(Cn2cncn2)c2ccc(F)cc2F)C2CC2)nn1 (stereo not given)	4 (≈ 7.84 µM)	64 (≈ 125 µM)	4 (≈ 7.84 µM)	4 (≈ 7.84 µM)	0.0625 (≈ 0.122 µM)	0.0625 (≈ 0.122 µM)	> 64	16 (≈ 31.3 µM)
O=[N+]([O-])c1cccc(Cn2cc(CN(CC(O)(Cn3cncn3)c3ccc(F)cc3F)C3CC3)nn2)c1 (stereo not given)	0.25 (≈ 0.49 µM)	64 (≈ 125 µM)	4 (≈ 7.84 µM)	8 (≈ 15.7 µM)	0.0156 (≈ 0.0306 µM)	0.0625 (≈ 0.122 µM)	> 64	4 (≈ 7.84 µM)
O=[N+]([O-])c1ccc(Cn2cc(CN(CC(O)(Cn3cncn3)c3ccc(F)cc3F)C3CC3)nn2)cc1 (stereo not given)	0.5 (≈ 0.979 µM)	16 (≈ 31.3 µM)	0.25 (≈ 0.49 µM)	1 (≈ 1.96 µM)	0.0039 (≈ 0.00764 µM)	0.25 (≈ 0.49 µM)	> 64	< 0.125
N#Cc1ccccc1Cn1cc(CN(CC(O)(Cn2cncn2)c2ccc(F)cc2F)C2CC2)nn1 (stereo not given)	2 (≈ 4.08 µM)	64 (≈ 130 µM)	1 (≈ 2.04 µM)	2 (≈ 4.08 µM)	1 (≈ 2.04 µM)	16 (≈ 32.6 µM)	> 64	0.25 (≈ 0.51 µM)
N#Cc1cccc(Cn2cc(CN(CC(O)(Cn3cncn3)c3ccc(F)cc3F)C3CC3)nn2)c1 (stereo not given)	4 (≈ 8.15 µM)	64 (≈ 130 µM)	1 (≈ 2.04 µM)	4 (≈ 8.15 µM)	1 (≈ 2.04 µM)	4 (≈ 8.15 µM)	> 64	4 (≈ 8.15 µM)
N#Cc1ccc(Cn2cc(CN(CC(O)(Cn3cncn3)c3ccc(F)cc3F)C3CC3)nn2)cc1 (stereo not given)	4 (≈ 8.15 µM)	64 (≈ 130 µM)	4 (≈ 8.15 µM)	4 (≈ 8.15 µM)	1 (≈ 2.04 µM)	0.0625 (≈ 0.127 µM)	> 64	1 (≈ 2.04 µM)
OC(CN(Cc1cn(Cc2c(Cl)cccc2Cl)nn1)C1CC1)(Cn1cncn1)c1ccc(F)cc1F (stereo not given)	1 (≈ 1.87 µM)	64 (≈ 120 µM)	4 (≈ 7.49 µM)	4 (≈ 7.49 µM)	0.25 (≈ 0.468 µM)	0.0625 (≈ 0.117 µM)	> 64	4 (≈ 7.49 µM)
CCc1ccc(Cn2cc(CN(CC(O)(Cn3cncn3)c3ccc(F)cc3F)C3CC3)nn2)cc1 (stereo not given)	2 (≈ 4.05 µM)	1 (≈ 2.03 µM)	2 (≈ 4.05 µM)	4 (≈ 8.1 µM)	0.25 (≈ 0.507 µM)	0.25 (≈ 0.507 µM)	> 64	4 (≈ 8.1 µM)
CC(C)(C)c1ccc(Cn2cc(CN(CC(O)(Cn3cncn3)c3ccc(F)cc3F)C3CC3)nn2)cc1 (stereo not given)	4 (≈ 7.67 µM)	4 (≈ 7.67 µM)	16 (≈ 30.7 µM)	0.25 (≈ 0.479 µM)	1 (≈ 1.92 µM)	< 0.125	> 64	0.0625 (≈ 0.12 µM)
C[C@@H]1[C@H](O)[C@@H](C)/C=C/C=C/C=C/C=C/C=C/C=C/C=C/[C@H](O[C@@H]2O[C@H](C)[C@@H](O)[C@H](N)[C@@H]2O)C[C@@H]2O[C@](O)(C[C@@H](O)C[C@@H](O)[C@H](O)CC[C@@H](O)C[C@@H](O)CC(=O)O[C@H]1C)C[C@H](O)[C@H]2C(=O)O [AMPHOTERICIN B]	1 (≈ 1.08 µM)	4 (≈ 4.33 µM)	0.25 (≈ 0.271 µM)	0.125 (≈ 0.135 µM)	0.25 (≈ 0.271 µM)	4 (≈ 4.33 µM)	32 (≈ 34.6 µM)	8 (≈ 8.66 µM)
OC(Cn1cncn1)(Cn1cncn1)c1ccc(F)cc1F [FLUCONAZOLE]	< 0.125	8 (≈ 26.1 µM)	< 0.125	2 (≈ 6.53 µM)	1 (≈ 3.27 µM)	0.5 (≈ 1.63 µM)	> 64	0.5 (≈ 1.63 µM)
CCC(C)n1ncn(-c2ccc(N3CCN(c4ccc(OCC5COC(Cn6cncn6)(c6ccc(Cl)cc6Cl)O5)cc4)CC3)cc2)c1=O (stereo not given) [ITRACONAZOLE]	0.0625 (≈ 0.0886 µM)	0.125 (≈ 0.177 µM)	< 0.0625	0.0625 (≈ 0.0886 µM)	0.0625 (≈ 0.0886 µM)	0.0625 (≈ 0.0886 µM)	2 (≈ 2.83 µM)	< 0.0625
CC(=O)N1CCN(c2ccc(OCC3COC(Cn4ccnc4)(c4ccc(Cl)cc4Cl)O3)cc2)CC1 (stereo not given) [KETOCONAZOLE]	< 0.125	0.5 (≈ 0.941 µM)	< 0.125	< 0.125	0.0625 (≈ 0.118 µM)	< 0.125	0.125 (≈ 0.235 µM)	< 0.125
CN(C/C=C/C#CC(C)(C)C)Cc1cccc2ccccc12 [TERBINAFINE]	< 0.125	8 (≈ 27.5 µM)	< 0.125	< 0.125	0.0625 (≈ 0.214 µM)	2 (≈ 6.86 µM)	0.25 (≈ 0.858 µM)	16 (≈ 54.9 µM)
C[C@@H](c1ncncc1F)[C@](O)(Cn1cncn1)c1ccc(F)cc1F [VORICONAZOLE]	0.25 (≈ 0.716 µM)	< 0.125	< 0.125	< 0.125	0.0039 (≈ 0.0112 µM)	< 0.125	< 0.125	32 (≈ 91.6 µM)
